Assay results taken from ChEMBL document CHEMBL1124972, “Antiatherosclerotic agents. A structurally novel bivalent inhibitor of acylCoA:cholesterol O-acyltransferase with systemic activity” (J Med Chem, 1990).
Each block holds one molecule with its values, some of them ahead of it.

Tests used:
[1] = tested on: Oryctolagus cuniculus; experiment: Tested in vivo for atheromatous lesion development in Netherland Dwarf rabbit; assay type: functional
Outline: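 Netherland Dwarf rabbits on cholesterol-containing atherogenic diet, dosed at 50 mg/kg; aortic lesion formation scored as % surface involvement, with plasma total cholesterol (mg/dL); means (±SEM) of 8 animals per group.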

[2] = tested on: Rattus norvegicus; experiment: Tested for plasma cholesterol levels against rat after 6.0 hours of oral administration.; assay type: functional, organism-based
Outline: (§1)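 Male Sprague-Dawley rats (4 per group) intubated orally with 0.6 mL suspension of 1 μCi [4-14C]cholesterol (53 Ci/Mol), corn oil, ethanol, DMSO and 1 mg cholesterol, with or without test agent at 30 mg/kg. Two rats per group bled by cardiac puncture at 2.5 and 6 h; plasma [14C]cholesterol measured as dpm/mL; mean of two animals.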

[3] = biological target: T1, Acyl-CoA:cholesterol acyltransferase (Oryctolagus cuniculus, UniProt Q95214); experiment: In vitro inhibitory activity against Acyl coenzyme A:cholesterol acyltransferase
T1 sequence (Q95214 whole entry): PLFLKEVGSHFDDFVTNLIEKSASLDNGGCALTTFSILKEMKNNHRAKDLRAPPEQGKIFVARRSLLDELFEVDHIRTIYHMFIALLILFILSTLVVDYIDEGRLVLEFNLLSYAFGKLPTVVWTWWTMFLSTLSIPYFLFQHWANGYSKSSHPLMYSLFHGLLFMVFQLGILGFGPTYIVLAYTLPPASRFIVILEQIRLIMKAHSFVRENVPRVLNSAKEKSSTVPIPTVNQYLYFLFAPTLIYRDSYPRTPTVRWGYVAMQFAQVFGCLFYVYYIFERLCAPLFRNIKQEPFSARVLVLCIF
Outline: (§2)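 Cellular assay: Fu5AH cells cultured with [³H]cholesterol-labeled hyperlipemic plasma lipoproteins; inhibition of [³H]cholesteryl ester synthesis and accumulation measured; IC50 given in μg/mL.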

[4] = tested on: Oryctolagus cuniculus; experiment: Tested in vivo for plasma cholesterol levels in Netherland Dwarf rabbit; assay type: functional, organism-based
Outline: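 Netherland Dwarf rabbits fed cholesterol-containing atherogenic diet, with test agent at 50 mg/kg; plasma total cholesterol in mg/dL measured, alongside aortic lesion surface involvement; means ±SEM of 8 animals per group.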

[5] = biological target: T2, Acyl-CoA:cholesterol acyltransferase (Oryctolagus cuniculus) (UniProt Q95214); experiment: Reduction of ACAT activity after treatment was measured in rabbit aorta; assay type: functional, tissue-based
T2 sequence (whole entry): T1 sequence (Q95214 whole entry)
Outline: (§3)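 Rabbits given 10-day cholesterol feeding to raise arterial ACAT, then dosed orally at 50 mg kg⁻¹ day⁻¹ for 6 days; aortas excised, incubated in vitro with [1-14C]oleate for 3 h; ACAT activity as cholesteryl [14C]oleate formed, dpm/100 mg wet weight aorta; means of 2 animals per group.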

[6] = biological target: T2, Acyl-CoA:cholesterol acyltransferase (Oryctolagus cuniculus); experiment: Arterial Acyl coenzyme A:cholesterol acyltransferase activity was measured in vitro in rabbit aorta after administration of 50 mg/Kg; assay type: functional, organism-based; outline: as §3
[7] = biological target: T3, Sterol O-acyltransferase 1 (Rattus norvegicus) (UniProt O70536); experiment: ACAT inhibitory activity was measured in rat liver after administration of 30 mg/Kg; assay type: functional, organism-based
T3 sequence (whole entry): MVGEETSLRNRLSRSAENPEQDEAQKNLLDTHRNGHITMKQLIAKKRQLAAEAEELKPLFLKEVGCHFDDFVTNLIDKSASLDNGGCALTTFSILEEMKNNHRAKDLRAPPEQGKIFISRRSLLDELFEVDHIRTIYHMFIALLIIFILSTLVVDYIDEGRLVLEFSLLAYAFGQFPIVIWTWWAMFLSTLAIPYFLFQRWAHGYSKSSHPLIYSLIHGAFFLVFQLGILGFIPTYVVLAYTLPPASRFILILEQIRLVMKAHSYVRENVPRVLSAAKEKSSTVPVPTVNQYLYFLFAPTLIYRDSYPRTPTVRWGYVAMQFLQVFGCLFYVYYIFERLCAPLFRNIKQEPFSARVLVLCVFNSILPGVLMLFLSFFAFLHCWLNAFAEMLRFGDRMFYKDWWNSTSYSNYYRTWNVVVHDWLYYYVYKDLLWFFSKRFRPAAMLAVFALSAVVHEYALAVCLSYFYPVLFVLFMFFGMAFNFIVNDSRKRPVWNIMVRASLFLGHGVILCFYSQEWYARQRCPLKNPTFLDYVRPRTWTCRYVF
Outline: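 Male Sprague-Dawley rats (435-460 g) fed Purina chow with compound in diet (calculated 30 mg kg⁻¹ day⁻¹) for 8 days; liver minces incubated in vitro with [1-14C]oleate for 90 min; ACAT activity read as cholesteryl [14C]oleate formed, dpm/100 mg wet weight; means of 2 animals per group.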

[8] = tested on: Sterol O-acyltransferase 1 (Rattus norvegicus); experiment: Reduction of ACAT activity after treatment was measured in rat liver
[9] = tested on: Rattus norvegicus; experiment: Tested for plasma cholesterol levels against rat after 2.5 hours of oral administration.; assay type: functional, organism-based; outline: as §1
[10] = biological target: T1, Acyl-CoA:cholesterol acyltransferase; experiment: In vitro inhibitory activity against Acyl coenzyme A:cholesterol acyltransferase; a = inactive; outline: as §2
[11] = biological target: T2, Acyl-CoA:cholesterol acyltransferase (Oryctolagus cuniculus); experiment: In vitro inhibitory activity against Acyl coenzyme A:cholesterol acyltransferase at a concentration of 5 ug/mL

IC50 [3]: 4.19 µM
Compound: COc1c2c(c(OC)c3c(=O)cc(CN4CCC(CCC5CCN(Cc6cc(=O)c7c(OC)c8c(c(OC)c7o6)OCC8)CC5)CC4)oc13)CCO2

IC50 [3]: < 13.4 µM
Compound: COc1c2occ(F)c2c(OC)c2c(=O)cc(CN3CCC(CCC4CCN(Cc5cc(=O)c6c(OC)c7c(F)coc7c(OC)c6o5)CC4)CC3)oc12

IC50 [3]: 5.78 µM
Compound: COc1c2occc2c(OC)c2c(=O)cc(CN3CCC(CCCC4CCN(Cc5cc(=O)c6c(OC)c7ccoc7c(OC)c6o5)CC4)CC3)oc12

The next lines start with the molecule.

Compound: COc1c2occc2c(OC)c2c(=O)cc(CN3CCC(CCC4CCN(Cc5cc(=O)c6c(OC)c7ccoc7c(OC)c6o5)CC4)CC3)oc12
Surface involvement [1]: <10%
Plasma [14C] cholesterol [2]: 3880 dpm/mL
IC50 [3]: 1.12 µM
Plasma total cholesterol [4]: 271 mg/dL
Reduction [5]: 42%
ACAT activity (dpm/100 mg wet wt) [6]: 305
ACAT activity (dpm/100 mg wet wt) [7]: 535
Reduction [8]: 62%
Plasma [14C] cholesterol [9]: 818 dpm/mL

Compound: COc1c2occc2c(O)c2c(=O)cc(CN3CCC(CCC4CCN(Cc5cc(=O)c6c(O)c7ccoc7c(OC)c6o5)CC4)CC3)oc12
IC50 [10]: Not Active

Compound: COc1c2occc2c(OC)c2c(=O)cc(CN3CCC(C4CCN(Cc5cc(=O)c6c(OC)c7ccoc7c(OC)c6o5)CC4)CC3)oc12
inhibition [11]: 0%

Compound: COc1c2occc2c(OC)c2c(=O)cc(CN3CCN(CCN4CCN(Cc5cc(=O)c6c(OC)c7ccoc7c(OC)c6o5)CC4)CC3)oc12
inhibition [11]: 5%

Compound: COc1c2occc2c(OC)c2c(=O)cc(CN3CCN(CC(O)CN4CCN(Cc5cc(=O)c6c(OC)c7ccoc7c(OC)c6o5)CC4)CC3)oc12
inhibition [11]: 7%
